Results taken from ChEMBL document CHEMBL3120090, “High-affinity recognition of HIV-1 frameshift-stimulating RNA alters frameshifting in vitro and interferes with HIV-1 infectivity” (J Med Chem, 2014).
The source made the active and inactive calls. The calls are words filed in the database; no cut-off is given here.

Key:
[1] = tested on: Human immunodeficiency virus 1; assay: Binding affinity to HIV-1 FSS RNA in HBS buffer at pH 7.4 assessed as association rate by surface plasmon resonance analysis
How it was run: (§1)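 RNA captured on SPR chips at low (~300 RU) and high (~1200 RU) density, each measured once. Compound flowed in HBS (0.01 M HEPES, 0.150 M NaCl, pH 7.4) at 60 μL/min over at least five concentrations, each injected at least twice. A 20 s 0.5 or 1 M NaCl pulse regenerated the chip where needed. Reference-subtracted, blank-corrected sensorgrams (association plus dissociation) were globally fit to 1:1 Langmuir; error is standard error of the fit.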

[2] = tested on: Human T-lymphotropic virus 2; assay: Binding affinity to HTLV-2 FSS RNA up to 3 uM by surface plasmon resonance analysis
[3] = tested on: Human immunodeficiency virus 1; assay: Antiviral activity against HIV-1 NL4-3 assessed as reduction in viral infectivity in human TZM-bl cells at 40 uM after 48 hrs by firefly luciferase reporter gene assay; type: functional
[4] = Binding affinity to HIV-1 FSS RNA in HBS buffer at pH 7.4 by surface plasmon resonance analysis; set-up: species or system Human immunodeficiency virus 1; how it was run: as §1
HEK293FT [5] = assay: Binding affinity to HIV-1 FSS RNA transfected in HEK293FT cells at 50 uM after 36 hrs by Renilla/firefly luciferase reporter gene assay; type: cell-based; conditions: Human immunodeficiency virus 1
How it was run: (§2)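 HEK293FT cells (1.5 × 10^4/well) transiently transfected with pDualHIV(−1) or in-frame pDualHIV(0) Rluc–FSS–Fluc plasmid (0.2 μg). Compound (0–50 μM) added 5 h later, in triplicate, for 36 h at 37 °C. Fluc/Rluc ratio from lysate, expressed relative to untreated transfected cells (100%). Error is SEM.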

HEK293FT [6] = assay: Binding affinity to HIV-1 FSS RNA transfected in HEK293FT cells after 36 hrs by Renilla/firefly luciferase reporter gene assay; type: cell-based; conditions: Human immunodeficiency virus 1; how it was run: as §2
[7] = tested on: Human immunodeficiency virus 1; assay: (§3) Binding affinity to HIV-1 FSS RNA in HBS buffer at pH 7.4 assessed as dissociation rate by surface plasmon resonance analysis; how it was run: as §1
[8] = Binding affinity to HIV-1 FSS RNA after 10 mins by fluorescence titration analysis; set-up: species or system Human immunodeficiency virus 1
How it was run: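 Solution fluorescence titration in 20 mM HEPES, 150 mM NaCl. Compound at 1 μM, titrated with unlabeled HIV-1 FSS RNA (10 μM stock), FSS DNA or yeast tRNA (40 μM stocks). 10 min equilibration after each addition. Quenching of benzo[g]quinoline fluorescence read in triplicate 1 min apart, corrected for dilution; KD from saturable quenching. Error is SD.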

[9] = as §3; set-up: species or system Human immunodeficiency virus 1; how it was run: as §1
[10] = Cellular uptake in nucleus of HEK293FT cells at 50 uM measured for 12 hrs by fluorescence microscopy; type: ADME, cell-based; conditions: human
[11] = Cytotoxicity against HEK293FT cells assessed as cell viability at >10 uM after 24 hrs by WST-1 assay; type: cell-based; conditions: human
How it was run: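 HEK293FT cells at 80% confluence in DMEM/10% FBS exposed to compound (up to 0.5 mM) or a water control, in triplicate, for 24 h at 37 °C. WST-1 reagent then added for 2 h. Absorbance at 450 minus 690 nm, blank-corrected, plotted against concentration. Error is SD of three measurements.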

[12] = Cellular uptake in cytoplasm of HEK293FT cells at 50 uM measured for 12 hrs by fluorescence microscopy; type: ADME, cell-based; conditions: human
HEK293FT [13] = assay: Binding affinity to HTLV-2 FSS RNA transfected in HEK293FT cells at 1 to 50 uM after 36 hrs by Renilla/firefly luciferase reporter gene assay; type: cell-based; conditions: Human T-lymphotropic virus 2
How it was run: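 HEK293FT cells transiently transfected with pDualHTLV-2(−1) (Fluc made only via −1 frameshift at the HTLV-2 site) and treated 5 h later with compound (0–50 μM) in triplicate for 36 h at 37 °C. Fluc/Rluc ratio from lysate, relative to untreated transfected cells. Error is SEM.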

[14] = Binding affinity to HIV-1 FSS RNA; set-up: species or system Human immunodeficiency virus 1

Activity [2] | SMILES | Activity (HEK293FT [6]) | Ka [1] | Kd ([4]; read-out: Kd) [µM] | Dissociation rate constant (koff) [9] | other results
inactive | NCCCNC(=O)[C@H](Cc1ccccc1)NC(=O)[C@@H]1CCCN1C(=O)[C@@H](N)C/C=C/C[C@H](N)C(=O)N1CCC[C@H]1C(=O)N[C@@H](Cc1ccccc1)C(=O)NCCCN | inactive | – | – | – | Activity [1]: inactive; Activity [3]: Active; Kd [4]: Not Active; Activity (HEK293FT [5]): inactive; Activity [7]: inactive
inactive | C=CC[C@H](NC(=O)c1cc2cc3ccccc3cc2nc1CC)C(=O)N1CCC[C@H]1C(=O)N[C@@H](Cc1ccccc1)C(=O)NCCCN | – | 1.16 ×10³ /M/s | 19.5 | 2.25 ×10⁻² /s | Kd [8]: 0.409 µM
– | CCc1nc2cc3ccccc3cc2cc1C(=O)N[C@@H](CSSC[C@H](NC(=O)c1cc2cc3ccccc3cc2nc1CC)C(=O)N1CCC[C@H]1C(=O)N[C@@H](Cc1ccccc1)C(=O)NCCCN)C(=O)N1CCC[C@H]1C(=O)N[C@@H](Cc1ccccc1)C(=O)NCCCN | 25% | 1.07 ×10⁴ /M/s | 0.741 | 7.92 ×10⁻³ /s | Drug uptake [10]: Active; Activity [11]: Toxic; Drug uptake [12]: Active; Activity (HEK293FT [13]): inactive
inactive | NCCCNC(=O)[C@H](Cc1ccccc1)NC(=O)[C@@H]1CCCN1C(=O)[C@@H](N)C/C=C\C[C@H](N)C(=O)N1CCC[C@H]1C(=O)N[C@@H](Cc1ccccc1)C(=O)NCCCN | – | – | – | – | –
– | CN(C)CCCNC(=N)c1ccc(C(=N)NCCCN(C)C)cc1 | – | – | – | – | Kd [14]: 360 µM
